These results are taken from ChEMBL document CHEMBL2417419, “Synthesis and quantitative structure-activity relationship of imidazotetrazine prodrugs with activity independent of O6-methylguanine-DNA-methyltransferase, DNA mismatch repair, and p53” (J Med Chem, 2013).

Data set [1] deals with A2780. As to the kind of experiment: Chemosensitization of human A2780 cells after 5 days by MTT assay. Type of data set: functional, cell-based. To be noted: A2780, 120 h.
In data set [2] the test system is A2780/CP70. In words: (§1) Chemosensitization of MMR-deficient human A2780/CP70 cells after 5 days by MTT assay. Type of data set: functional, cell-based.
Data set [3] has as its system A2780. In words: Ratio of IC50 for MMR-deficient human A2780/CP70 cells to IC50 for human A2780 cells in presence of MGMT inactivator PaTrin2. In kind it is functional.
Data set [4] concerns A2780. In words: Ratio of IC50 for human A2780 cells to IC50 for human A2780 cells in presence of MGMT inactivator PaTrin2. In kind it is functional.
Data set [5] has as its system A2780/CP70. As to the kind of experiment: (§2) Chemoseinsitizatioin of MMR-deficieint humain A2780/CP70 cells after 5 days by MTT assay in preseince of MGMT iinactivator PaTriin2. Type of data set: functional, cell-based. Particulars: Homo sapiens. A digest of the protocol: (§3)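 Cells plated at 1×10^3 per well and left overnight at 37 °C in 5% CO2 to adhere. Medium was then replaced with fresh medium holding compound (0 controls to 250 µM; DMSO stock, final DMSO <0.1% v/v) plus 10 µM PaTrin2 to inactivate MGMT. Survival was read by MTT after 5 days at 37 °C.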
In general terms: Tetrazolium assays rely on reduction of a dye to a coloured formazan, in cell work by metabolically active cells.

The test system of data set [6] is HCT-116. As to the kind of experiment: Ratio of IC50 for human HCT116 cells expressing p53 to IC50 for p53-deficient human HCT116 cells. In kind it is functional.
In data set [7] the test system is HCT-116. In words: Chemosensitization of p53-deficient human HCT116 cells after 5 days by MTT assay. In kind it is functional, cell-based. To be noted: HCT-116, 120 h. A digest of the protocol:
(§4)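 Cells were seeded at 1×10^3 per well and incubated overnight (37 °C, 5% CO2) to attach, then given fresh medium with compound at 0 (control) to 250 µM. Compounds were dissolved in DMSO, final DMSO <0.1% v/v, with no PaTrin2. MTT survival was measured after 5 days at 37 °C. Isogenic HCT116 p53+/+ and p53−/− pair used.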

Data set [8] concerns HCT-116. As to the kind of experiment: Chemosensitization of human HCT116 cells expressing p53 after 5 days by MTT assay. Type of data set: functional, cell-based. To be noted: HCT-116, 120 h. In outline: as §4
Data set [9] deals with A2780. In words: Chemosensitization of human A2780 cells after 5 days by MTT assay in presence of MGMT inactivator PaTrin2. In kind it is functional, cell-based. Particulars: A2780, 120 h. A digest of the protocol:
as §3

Data set [10] concerns SNB-19. As to the kind of experiment: Chemosensitization of MGMT-deficient human SNB19 cells after 5 days by MTT assay. Type of data set: functional, cell-based. Particulars: SNB-19, 120 h, in the assay text read “Cyquant assay” for “MTT assay”.
For data set [11], the system named is A2058. As to the kind of experiment: Chemosensitization of human A2058 cells after 5 days by MTT assay. In kind it is functional, cell-based. To be noted: A2058, 120 h, in the assay text read “Cyquant assay” for “MTT assay”.
A short description of data set [12]: Half life of the compound at pH 7.4. In kind it is physicochemical.
Data set [13] is described as follows: as §1. To be noted: A2780/CP70, 120 h. In kind it is functional, cell-based.
For data set [14], the system named is SNB-19. As to the kind of experiment: Chemosensitization of human SNB19 cells expressing MGMT after 5 days by MTT assay. Type of data set: functional, cell-based. Particulars: SNB-19, 120 h, in the assay text read “Cyquant assay” for “MTT assay”.
The nature of data set [15]: as §2. Particulars: Homo sapiens, A2780/CP70, 120 h. Type of data set: functional, cell-based. A digest of the protocol: as §3
The subject of data set [16] is A2058. In words: Ratio of temozolomide IC50 to compound IC50 for human A2058 cells. Type of data set: functional.

In general, IC50 refers to the midpoint of a concentration-inhibition curve. By half-life is commonly meant the time needed for the level to fall by half in the phase considered. The low end stands for rapid decline, the high end for slow decline.

SMILES strings stand for the structures. Activity calls are given as the source filed them.

For `CN(CCn1nnc2c(C(N)=O)ncn2c1=O)c1ccc(F)cc1`, in the data set on A2780 [1], the IC50 is 22 µM. Also, the outcome in the data set with A2780/CP70 [2] and in the data set with A2780/CP70 [5] was Active. Also, the entries for the “Ratio IC50” value with A2780 [3] and in the data set with A2780 [4] were 2.8 and 1.1, respectively.
As for `COc1ccc(N(C)CCn2nnc3c(C(N)=O)ncn3c2=O)c([N+](=O)[O-])c1`, the IC50 with A2780 [1] turned out to be 22 µM. For the same compound, the outcome with A2780/CP70 [2] and in the data set on A2780/CP70 [5] was Active. The “Ratio IC50” value was 2.8 in the data set with A2780 [3] and 1.1 in the data set on A2780 [4].
As for `NC(=O)c1ncn2c(=O)n(CCN(CCn3nnc4c(C(N)=O)ncn4c3=O)c3ccc(Cl)cc3)nnc12`, the IC50 in the data set on A2780 [1] is 1 µM. Moreover, the outcome with A2780/CP70 [2] and in the data set with A2780/CP70 [5] was Active. In addition, the “Ratio IC50” value with A2780 [3] is listed as 5; in the data set with A2780 [4], 0.5.
As for `CN(CCn1nnc2c(C(N)=O)ncn2c1=O)c1ccc(Cl)cc1`, the IC50 in the data set on A2780 [1] was determined as 22 µM; with HCT-116 [7], 35.8 µM; in the data set on HCT-116 [8], 55 µM. Further, the outcome in the data set with A2780/CP70 [2] and in the data set with A2780/CP70 [5] was Active. Besides, the “Ratio IC50” value in the data set on HCT-116 [6] is given as 1.5; with A2780 [3], 2.8; in the data set with A2780 [4] it was 1.1.
Consider `Cn1nnc2c(C(N)=O)ncn2c1=O` [TEMOZOLOMIDE], for which the IC50 was 8.5 µM with A2780 [9]; 37 µM in the data set with SNB-19 [10]; above 250 µM in the data set with A2780 [1]; 35.5 µM in the data set on A2058 [11]; above 250 µM in data set [13]; above 250 µM in the data set with SNB-19 [14]. In addition, inhibition in [15] was half-maximal at 231 µM (IC50). The half-life in [12] was 1.24 h. Further, the “Ratio IC50” value is above 27 in the data set on A2780 [3] and above 30 with A2780 [4].
As for `Cc1ccc(N(C)CCn2nnc3c(C(N)=O)ncn3c2=O)cc1[N+](=O)[O-]`, in the data set with A2780 [1], the IC50 came to 22 µM. The result in the data set with A2780/CP70 [2] and in the data set with A2780/CP70 [5] was Active. Also, the “Ratio IC50” value in the data set on A2780 [3] is on record as 2.8; in the data set with A2780 [4], 1.1.
Take `COc1ccc(N(CCn2nnc3c(C(N)=O)ncn3c2=O)CCn2nnc3c(C(N)=O)ncn3c2=O)c([N+](=O)[O-])c1`: the half-maximal inhibitory concentration (IC50) in the data set on A2780 [1] turned out to be 1 µM. The outcome with A2780/CP70 [2] and with A2780/CP70 [5] was Active. The “Ratio IC50” value in the data set with A2780 [3] worked out at 5; in the data set with A2780 [4], 0.5.
On to `CN(CCn1nnc2c(C(N)=O)ncn2c1=O)c1ccccc1`, for which the IC50 in the data set on A2780 [1] turned out to be 22 µM. Also, the result in the data set on A2780/CP70 [2] and with A2780/CP70 [5] was Active. For the same compound, the “Ratio IC50” value came out at 2.8 in the data set with A2780 [3] and 1.1 with A2780 [4].
For `CC(C)(C)OC(=O)N(CCn1nnc2c(C(N)=O)ncn2c1=O)c1ccc(Cl)cc1`, the IC50 in the data set with A2780 [1] worked out at 22 µM. Further, the outcome in the data set with A2780/CP70 [2] and in the data set with A2780/CP70 [5] was Active. Further, the “Ratio IC50” value with A2780 [3] came to 2.8; with A2780 [4], 1.1.
With `COc1ccc(N(CCn2nnc3c(C(N)=O)ncn3c2=O)CCn2nnc3c(C(N)=O)ncn3c2=O)cc1`, the half-maximal inhibitory concentration (IC50) with SNB-19 [10] came to 6.6 µM; with A2780 [1] it was 1 µM; in the data set on A2058 [11] it was 2.5 µM; with HCT-116 [7] it was 9.9 µM; with SNB-19 [14] it was 7 µM; with HCT-116 [8], 7.6 µM. Moreover, the outcome with A2780/CP70 [2] and in the data set on A2780/CP70 [5] was Active. For the same compound, the “Ratio IC50” value in the data set with HCT-116 [6] is reported as 0.8; with A2780 [3] it was 5; with A2058 [16], 10; with A2780 [4] it was 0.5.
As for `NC(=O)c1ncn2c(=O)n(CCN(CCn3nnc4c(C(N)=O)ncn4c3=O)c3ccccc3)nnc12`, the figures for the IC50 in the data set with A2780 [1], with HCT-116 [7] and in the data set with HCT-116 [8] were 1 µM, 4.8 µM and 5.5 µM, respectively. For the same compound, the outcome in the data set on A2780/CP70 [2] and in the data set with A2780/CP70 [5] was Active. Further, the “Ratio IC50” value in the data set with HCT-116 [6] is 1.1; with A2780 [3], 5; with A2780 [4] it was 0.5.
Consider `Cc1ccc(N(CCn2nnc3c(C(N)=O)ncn3c2=O)CCn2nnc3c(C(N)=O)ncn3c2=O)cc1`, for which the IC50 with A2780 [1] is 1 µM; in the data set with HCT-116 [7] it was 4.4 µM; in the data set on HCT-116 [8], 6.2 µM. The outcome in the data set on A2780/CP70 [2] and in the data set with A2780/CP70 [5] was Active. Besides, the “Ratio IC50” value is reported as 1.4 in the data set with HCT-116 [6], 5 in the data set on A2780 [3] and 0.5 in the data set with A2780 [4].
Consider `NC(=O)c1ncn2c(=O)n(CCN(CCn3nnc4c(C(N)=O)ncn4c3=O)c3ccc(F)cc3)nnc12`, for which the IC50 in the data set with SNB-19 [10] is 11 µM; in the data set with A2780 [1], 1 µM; in the data set with A2058 [11], 5.5 µM; in the data set with HCT-116 [7] it was 17 µM; in the data set with SNB-19 [14], 12 µM; in the data set with HCT-116 [8], 28 µM. The outcome in the data set with A2780/CP70 [2] and in the data set with A2780/CP70 [5] was Active. The “Ratio IC50” value in the data set on HCT-116 [6] turned out to be 1.6; in the data set with A2780 [3], 5; in the data set with A2058 [16], 10; in the data set on A2780 [4] it was 0.5.
`Cc1ccc(N(C)CCn2nnc3c(C(N)=O)ncn3c2=O)cc1`: the half-inhibitory concentration (IC50) in the data set with A2780 [1] came out at 22 µM. Moreover, the result in the data set on A2780/CP70 [2] and in the data set on A2780/CP70 [5] was Active. The “Ratio IC50” value amounted to 2.8 in the data set on A2780 [3] and 1.1 with A2780 [4].
As for `NC(=O)c1ncn2c(=O)n(CCNc3ccc(Cl)cc3)nnc12`, the IC50 in the data set on SNB-19 [10] is 77 µM; in the data set with A2780 [1], 22 µM; with A2058 [11], above 100 µM; in the data set with HCT-116 [7], 9.5 µM; with SNB-19 [14], above 100 µM; with HCT-116 [8], 13.2 µM. In addition, the result with A2780/CP70 [2] and in the data set with A2780/CP70 [5] was Active. The “Ratio IC50” value is 1.4 in the data set with HCT-116 [6], 2.8 in the data set on A2780 [3] and 1.1 in the data set on A2780 [4].
With `CN(CCn1nnc2c(C(N)=O)ncn2c1=O)c1ccc([N+](=O)[O-])cc1`, in the data set with A2780 [1], the IC50 was 22 µM. In addition, the result with A2780/CP70 [2] and with A2780/CP70 [5] was Active. Also, the “Ratio IC50” value is 2.8 in the data set on A2780 [3] and 1.1 in the data set with A2780 [4].
With `NC(=O)c1ncn2c(=O)n(CCCl)nnc12` [MITOZOLOMIDE], the “Ratio IC50” value in the data set with HCT-116 [6] is 3.4. The IC50 with HCT-116 [7] was 17.9 µM; in the data set with HCT-116 [8] it was 60 µM.
